Measured values pooled from the literature.
Organism: Severe acute respiratory syndrome coronavirus 2

OC(CCN1CCCCC1)(c1ccccc1)C1CCCCC1 (stereo not drawn)
IC50 (viral replication; Vero C1008): 8910 nM

COc1ccc(C[C@@H]2c3cc(Oc4cc(C[C@@H]5c6cc(O)c(OC)cc6CCN5C)ccc4O)c(OC)cc3CCN2C)cc1
inhibition (cytopathic effect; Vero C1008; 12.5 µM): 0%

Cc1cc(C)c(N(C)CC(=O)Nc2nc(-c3ccccn3)c[nH]2)c(C)c1
inhibition (viral replication, inhibitor; Vero C1008; 1 µM): 50.7%

[2H]C([2H])([2H])n1cc2cc(/N=c3\[nH]c(=O)n(Cc4ncn(C)n4)c(=O)n3Cc3cc(F)c(F)cc3F)c(Cl)cc2n1
EC50 (viral replication, inhibitor, qPCR; 48 h): 18 nM

CC(C)/N=c1\cc2n(-c3ccc(Cl)cc3)c3ccccc3nc-2cc1Nc1ccc(Cl)cc1
IC50 (viral replication, inhibitor; Huh-7): 85 nM

CN1CCN(C2=Nc3ccccc3Oc3ccc(Cl)cc32)CC1
IC50 (viral replication, inhibitor; Vero C1008): 11500 nM

CCC(C)(C)C(=O)O[C@H]1C[C@@H](C)C=C2C=C[C@H](C)[C@H](CC[C@@H]3C[C@@H](O)CC(=O)O3)[C@H]21
IC50 (viral replication, inhibitor; Huh-7): > 2000 nM

O=C(Nc1ccccc1F)c1cc2c(=O)n3ccccc3nc2n1Cc1ccccc1
inhibition (viral replication; Vero; 1 nM): 12.3%

CCC(CC)COC(=O)[C@H](C)N[P@](=O)(OC[C@H]1O[C@@](C#N)(c2ccc3c(N)ncnn23)[C@H](O)[C@@H]1O)Oc1ccccc1
EC90 (viral replication, inhibitor, qPCR; Vero C1008; 48 h): 7050 nM

CCCN(CCC)c1cc(C)nc2c(-c3cnc(N(C)C)cc3C)c(C)nn12
inhibition (viral replication, inhibitor; Vero C1008; 1 µM): 60%

CN(C)CCCN1c2ccccc2Sc2ccc(Cl)cc21
IC50 (viral replication; Vero C1008): 282 nM

CN[C@@H](C)C(=O)N[C@H]1CN(C(=O)CC(C)C)CC[C@H]2CC[C@@H](C(=O)NC(c3ccccc3)c3ccccc3)N2C1=O
inhibition (viral replication, inhibitor; Vero C1008; 1 µM): 54%

[2H]C([2H])(c1cc(F)c(F)cc1F)n1c(=O)n(Cc2ncn(C)n2)c(=O)[nH]/c1=N\c1cc2cn(C)nc2cc1Cl
EC50 (viral replication, inhibitor, qPCR; 48 h): 24 nM

CCN(C(C)=O)c1cccc(-c2ccnc3c(C#N)cnn23)c1
inhibition (viral replication, inhibitor; Vero C1008; 1 µM): 42.1%

Cn1c(C(=O)Nc2ccc(Cl)cc2)cc2c(=O)n3ccccc3nc21
inhibition (viral replication; Vero; 10 µM): 91.8%

OCCN1CCN(CCCN2c3ccccc3C=Cc3ccccc32)CC1
IC50 (viral replication; Vero C1008): 10000 nM

O=C(/C=C/c1ccc(O)c(O)c1/C=C/c1ccc(O)c(O)c1)O[C@H](Cc1ccc(O)c(O)c1)C(=O)O
inhibition (cytopathic effect, inhibitor; Vero C1008; 1.562 µM): 0%

Cc1cc(NC(=O)c2cc3c(=O)n4cccc(C)c4nc3n2C)ccc1Br
inhibition (viral replication; Vero; 10 µM): 91.9%

Cc1cccc(CN2CCN(C(c3ccccc3)c3ccc(Cl)cc3)CC2)c1 (stereo not drawn)
IC50 (viral replication; Vero C1008): 1350 nM

CCCCCCCCCCCCCCCCOCCCOP(=O)(O)OC[C@H]1O[C@@](C#N)(c2ccc3c(N)ncnn23)[C@H](O)[C@@H]1O
EC50 (viral replication, inhibitor, qPCR; Vero C1008): 630 nM

CC(C)[C@H]1CC[C@H](C(=O)N[C@H](Cc2ccccc2)C(=O)O)CC1
IC50 (viral replication, inhibitor; Huh-7): > 2000 nM

Cc1cccc(C)c1OCC(=O)N[C@@H](Cc1ccccc1)[C@@H](O)C[C@H](Cc1ccccc1)NC(=O)[C@H](C(C)C)N1CCCNC1=O
EC50 (viral replication, inhibitor; Vero C1008): < 100000 nM

CCOC(=O)c1[nH]c2cc(OC)c(OC)cc2c1CCN1CCN(c2ccccc2)CC1
inhibition (viral replication, inhibitor; Vero C1008; 1 µM): 52.8%

C=C[C@@](C)(/C=C/c1ccc(O)cc1)CCC=C(C)C
inhibition (cytopathic effect; Vero C1008; 25 µM): 0%

COc1ccc2c(c1)c(CC(=O)O)c(C)n2C(=O)c1ccc(Cl)cc1
EC50 (plaque formation; Vero C1008): ~100000 nM

O=C(O[C@@H]1Cc2c(O)cc(O)cc2O[C@@H]1c1cc(O)c(O)c(O)c1)c1cc(O)c(O)c(O)c1
inhibition (cytopathic effect, inhibitor; Vero C1008; 3.125 µM): 0%

CN(CCc1ccc(Cl)c(Cl)c1)CCN1CCCC1
IC50 (viral replication, inhibitor; A549-ACE2): 1480 nM

CCCCCCCCCCCCCCCCCCOC[C@H](COP(=O)(O)OC[C@H]1O[C@@](C#N)(c2ccc3c(N)ncnn23)[C@H](O)[C@@H]1O)OCc1ccccc1
EC50 (viral replication, inhibitor, qPCR; Vero C1008): 140 nM

Clc1ccc(C(OCCN2CCCCC2)c2ccccc2)cc1 (stereo not drawn)
IC50 (viral replication, inhibitor; A549-ACE2): 1510 nM

CCC(CC)COC(=O)[C@H](C)N[P@](=O)(OC[C@H]1O[C@@](C#N)(c2ccc3c(N)ncnn23)[C@H](O)[C@@H]1O)Oc1ccccc1
inhibition (viral replication; Vero; 10 nM): 53.8%

N#C[C@@]1(c2ccc3c(N)ncnn23)O[C@H](CO)[C@@H](O)[C@H]1O
EC90 (viral replication, inhibitor, qPCR; Vero C1008; 48 h): 770 nM

CCN(CCO)CCCC(C)Nc1ccnc2cc(Cl)ccc12 (stereo not drawn)
IC50 (viral replication, inhibitor; Huh-7): > 2000 nM

N[C@@H](Cc1cc(I)c(Oc2cc(I)c(O)c(I)c2)c(I)c1)C(=O)O
EC50 (plaque formation, inhibitor; Vero C1008): 7000 nM

CC(C)=CCc1c(O)ccc(C(=O)/C=C/c2ccc(O)cc2)c1O
inhibition (cytopathic effect; Vero C1008; 100 µM): 90%

CCCN(CCC)CCc1ccc(OC)c(OCCc2ccccc2)c1
IC50 (viral replication; Vero C1008): 3890 nM

COc1ccc(CCN(C)CCCC(C#N)(c2ccc(OC)c(OC)c2)C(C)C)cc1OC (stereo not drawn)
IC50 (viral replication, inhibitor; Huh-7): 534 nM

CCCCCCCCCCCCCCCCCCOCCOP(=O)(O)OC[C@H]1O[C@@](C#N)(c2ccc3c(N)ncnn23)[C@H](O)[C@@H]1O
EC90 (viral replication, inhibitor, qPCR; Vero C1008; 48 h): 330 nM

c1ccc([C@H]2CN3CCSC3=N2)cc1
IC50 (viral replication, inhibitor; Huh-7): > 2000 nM

Cn1c(C(=O)Nc2ccc3c(c2)OCCO3)cc2c(=O)n3ccccc3nc21
inhibition (viral replication; Vero; 10 µM): 91.8%
